Source: PubChem BioAssay
E-selectin induc – E-selectin induction on HUVECs | P16581 | HUVEC E-selectin immunofluorescence imaging; normalized: neutral wells 0, TNF-alpha wells 100 | activation, % at 7.58 µM | actives 0.37% (n = 260,000) | AID 686992;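 active = mean E-selectin-positive cell signal at least 10% of the positive control, reached in at least 60% of replicates, without over 20% cell loss; inconclusive = no rule given, readout overlaps actives, possibly toxicity-flagged; inactive = the rest, including those meeting only one limit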
Target sequence (P16581 whole entry, looked up): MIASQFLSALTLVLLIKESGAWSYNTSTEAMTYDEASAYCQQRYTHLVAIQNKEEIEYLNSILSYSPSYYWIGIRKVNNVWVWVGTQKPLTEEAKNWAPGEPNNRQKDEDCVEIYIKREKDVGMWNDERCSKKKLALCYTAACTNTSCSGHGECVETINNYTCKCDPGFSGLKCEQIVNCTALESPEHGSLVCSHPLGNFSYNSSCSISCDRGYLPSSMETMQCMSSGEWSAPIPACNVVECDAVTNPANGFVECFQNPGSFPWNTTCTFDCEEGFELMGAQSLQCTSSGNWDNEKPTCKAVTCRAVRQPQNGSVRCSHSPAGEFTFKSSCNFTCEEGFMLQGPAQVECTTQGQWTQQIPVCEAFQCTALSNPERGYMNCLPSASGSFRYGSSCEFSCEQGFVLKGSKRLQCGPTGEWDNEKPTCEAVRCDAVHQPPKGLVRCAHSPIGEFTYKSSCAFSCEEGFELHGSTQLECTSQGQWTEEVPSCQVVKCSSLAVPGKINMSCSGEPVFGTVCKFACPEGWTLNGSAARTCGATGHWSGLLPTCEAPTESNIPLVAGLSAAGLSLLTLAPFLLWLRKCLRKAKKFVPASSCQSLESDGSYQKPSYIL
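System: HUVEC, human umbilical vein endothelial cells; quantity: 3,000 cells/well; buffer or medium: EGM-2 medium, gelatin-coated wells; dosing: single-point compound dose; detection: immunofluorescence imaging; evaluation: % PE-positive cells; benchmarks: TNF-alpha, DMSO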
DENV2 CPE rescue – protects cells from dengue virus 2 cytopathic effect. DENV2-infected cells, cytopathic effect rescue, plate reader. CPE inhibition, % at 9.99 µM. actives 1.7% (n = 350,000); in the data active = CPE inhibition above about 20%, passing the limit was not always enough; inconclusive = no clear call, values can overlap the other calls; tested in BHK-21 cells
SIRT5 block – inhibitors of human sirtuin-5 desuccinylase; inhibition, % at 15 µM; Purified SirT5, succinyl-peptide AMC, trypsin-coupled fluorescence; actives 1.1% (n = 330,000); in the data active = inhibition above about 15%; inconclusive = no clear call, values can overlap the other calls
Large screens that a line does not name were inactive. This is a sample that favours compounds with a hit; in the whole collection about 2.8% have one here.

CN1CCCCN2[C@@H](CO)[C@H](c3ccc(-c4ccccc4)cc3)[C@@H]2C1	DENV2 CPE rescue 32
Cc1ccc(S(=O)(=O)N(C)C[C@@H]2Oc3ccc(NC(=O)Cn4cnnn4)cc3C(=O)N([C@@H](C)CO)C[C@@H]2C)cc1	DENV2 CPE rescue 42
CC(=O)Nc1ccc(NC(=O)CSc2nnc(-c3cccs3)n2N)cc1	DENV2 CPE rescue 60 (no result: E-selectin induc)
Nc1[nH]c(C(=O)c2ccccc2)c(-c2cc(F)ccc2Br)c1C(=O)NCCc1c[nH]c2ccccc12	DENV2 CPE rescue 29
COc1ccccc1OCC(=O)Nc1ccc(N2CCOCC2)cc1N1CCOCC1	DENV2 CPE rescue 29
CN1C(=O)c2cc(NC(=O)c3ccc(F)cc3)ccc2OC[C@@H]2O[C@@H](CC(=O)O)CC[C@@H]21	none
CCOc1ccc(OCC)c(S(=O)(=O)n2ccnc2C)c1	none
COCC(=O)Nc1ccc2c(c1)[C@@H]1C[C@H](CC(=O)NC3CCCCC3)O[C@@H](CO)[C@@H]1O2	none
O=C(C[C@@H]1CC[C@H]2[C@@H](COC[C@H](O)CN2C(=O)c2ccccn2)O1)NC1CCC1	none
Cc1noc(C)c1NC(=O)N(C)C[C@@H]1OCCCC[C@H](C)Oc2ccc(NS(=O)(=O)c3c(C)noc3C)cc2C(=O)N([C@@H](C)CO)C[C@H]1C	none
Cc1noc(C)c1NC(=O)N(C)C[C@@H]1Oc2ccc(NS(=O)(=O)c3ccccc3)cc2C(=O)N([C@@H](C)CO)C[C@H]1C	none
O=C(c1ccc2c(c1)OCO2)N1C[C@H]2[C@@H](c3ccccc31)[C@@H](CO)N2CC1CCCC1	none
O=C(N[C@@H]1CC[C@H](CCNS(=O)(=O)c2ccc(F)cc2)O[C@H]1CO)C1CCOCC1	none
Cc1ccc2ccc(C(Nc3ccccc3)c3ccccc3)c(O)c2n1 (stereo unspecified)	DENV2 CPE rescue 35
NCC[C@H]1CC[C@H](NC(=O)c2ccccc2F)[C@H](CO)O1	none (no result: DENV2 CPE rescue, SIRT5 block)
O=C(C[C@@H]1CC[C@@H]2[C@H](COC[C@H](O)CN2Cc2ccc(C(F)(F)F)cc2)O1)NCCc1ccccc1	none
CSc1ccccc1NC(=O)c1cc2c(=O)n3ccccc3nc2s1	DENV2 CPE rescue 22
CCC(=O)N1C[C@H](O)COC[C@@H]2O[C@H](CC(=O)NCc3cc(F)cc(F)c3)CC[C@H]21	none
CC=Cc1ccc2n(c1=O)C[C@H]1[C@H](CO)[C@@H](C(=O)N[C@@H](C)c3ccccc3)[C@@H]2N1Cc1cccnc1 (mixture of isomers)	none
C[C@@H]1CN([C@@H](C)CO)C(=O)c2cc(NS(=O)(=O)c3ccc(Cl)cc3)ccc2O[C@H]1CN(C)C(=O)Nc1ccc(F)cc1	DENV2 CPE rescue inconclusive
COc1ccc(C#Cc2ccc3c(c2)[C@@H]2[C@@H](CCN2C(=O)C2CCC2)[C@@H](CO)N3)cc1	none
COc1ccc(-c2ccc3c(c2)[C@@H]2[C@@H](CCN2S(=O)(=O)c2ccccc2F)[C@@H](CO)N3)cc1	none (no result: SIRT5 block)
C[C@@H]1CN([C@H](C)CO)C(=O)c2cc(C3=CCCCC3)cnc2O[C@@H]1CN(C)C(=O)C1CCOCC1	none
COc1ccccc1N(Cc1ccccc1)S(=O)(=O)c1cccc(C(=O)O)c1	none (no result: E-selectin induc)
C[C@@H]1CN([C@@H](C)CO)C(=O)c2cc(NC(=O)c3ccncc3)ccc2O[C@@H](C)CCCCO[C@H]1CN(C)Cc1ccc(C(F)(F)F)cc1	none
CCN(CC(=O)Nc1c(F)cccc1F)C(=O)/C=C/c1ccc2c(c1)OCO2	DENV2 CPE rescue 84 (no result: E-selectin induc)
O=C(OCc1ccccc1)N1CCC2CC1c1ccc(N3CCOCC3)cc12 (stereo unspecified)	none (no result: SIRT5 block)
CCCNC(=O)[C@H]1[C@H](CO)[C@H]2Cn3c(ccc(-c4ccccc4)c3=O)[C@@H]1N2C(=O)CC	none
COc1ccc(NC(=O)N(C)C[C@H]2Oc3ncc(-c4cccnc4)cc3C(=O)N([C@H](C)CO)C[C@@H]2C)cc1	none (no result: E-selectin induc)
CC(C)C#Cc1ccc2c(c1)O[C@H](CN(C)S(C)(=O)=O)[C@H](C)CN([C@H](C)CO)S2(=O)=O	none
CC(C)OC(=O)N(C)C[C@@H]1OCc2ccccc2-c2ccccc2C(=O)N([C@@H](C)CO)C[C@@H]1C	none
CCOC(=O)N1CCC(NS(=O)(=O)c2ccc(C#N)cc2)CC1	DENV2 CPE rescue 46.8 (no result: SIRT5 block)
CC(C)CN1C(=O)C(NC(=O)C2CC2)(C(F)(F)F)C2=C1CC(C)(C)CC2=O (stereo unspecified)	SIRT5 block 36 (no result: E-selectin induc)
CO[C@@H]1CN(C)C(=O)c2ccc(NC(=O)Nc3ccccc3)cc2OC[C@@H](C)N(C(C)=O)C[C@@H]1C	DENV2 CPE rescue 51
CCOc1ccc(NC(=O)Cc2ccc(S(=O)(=O)N3CCOCC3)s2)cc1OCC	DENV2 CPE rescue 64.8
Cc1ccc(S(=O)(=O)N(C)CC(=O)N2CCN(Cc3ccc4c(c3)OCO4)CC2)cc1	SIRT5 block 30 (no result: E-selectin induc)
CCCNC(=O)N(C)C[C@H]1Oc2ncc(C#CC3CC3)cc2C(=O)N([C@@H](C)CO)C[C@@H]1C	none
COCC(=O)N1C[C@H]2[C@@H](c3ccccc31)[C@@H](CO)N2Cc1cc(F)ccc1F	none
Cc1ccc(S(=O)(=O)Nc2ccc3c(c2)CC(=O)N([C@@H](C)CO)C[C@H](C)[C@H](CN(C)C(=O)NC2CCCCC2)O3)cc1	none
COc1ccc(N2C(=O)c3ccccc3C(C)(C)C2=O)cc1	E-selectin induc 45
CC(=O)c1cccc(NC(=O)c2ccc3c(c2)CCCC3)c1	none (no result: E-selectin induc)
CCC(=O)N1C[C@H](C)[C@@H](OC)CN(C)C(=O)c2ccc(NC(=O)Nc3ccc(Cl)cc3)cc2OC[C@H]1C	none
O=C(C[C@H]1CC[C@H](NC(=O)Nc2cccc(F)c2)[C@H](CO)O1)NCC1CC1	DENV2 CPE rescue inconclusive
O=C(CSc1nnc(-c2ccncc2)o1)Nc1cccc(F)c1	none (no result: E-selectin induc)
C[C@@H]1CN([C@@H](C)CO)C(=O)c2cc(NC(=O)Cc3cn(C)c4ccccc34)ccc2O[C@@H]1CN(C)Cc1ccc(C(=O)Nc2ccccc2N)cc1	none (no result: SIRT5 block)
O=C(CN1CCOCC1)N[C@H]1CC[C@@H](CCn2cc(C3CCCC3)nn2)O[C@H]1CO	none
COc1ccc2c3c([nH]c2c1)[C@H](CO)N(C)CC31CN(C(=O)c2ccccn2)C1	none (no result: SIRT5 block)
COc1ccc(NC(=O)Nc2ccc3c(c2)CC(=O)N([C@H](C)CO)C[C@H](C)[C@@H](CN(C)Cc2ccc(Cl)c(Cl)c2)O3)cc1	DENV2 CPE rescue inconclusive (no result: SIRT5 block)
CCN(CC(=O)Nc1ccccc1C(F)(F)F)C(=O)c1ccc(N2C(=O)CCC2=O)cc1	none
